The source made the active and inactive calls.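 The calls were made as follows, unless noted: active = mean duplicate potentiation above the buffer control mean plus 5 SD of buffer wells; inactive = the rest.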
How the values were obtained:
[1] = nonspecific flux increase, KCNQ1-free cells – parental CHO cells, counter-screen for KCNQ1 potentiator project (AID 493006;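 active = duplicate-averaged activation above buffer control mean plus 5 SD of those controls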;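 as to activation: fluorescence ratio of max minus min over baseline after K+ and Tl+ depolarization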); conditions: parental CHO-K1 cells, FluxOR thallium flux, at 10 µM; hits give high values
Summary of the method: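 Material: parental CHO-K1 cells, FluxOR dye-loaded; Also added: Potassium/thallium depolarization pulse; Schedule: overnight 37 °C plating, 90 min dye, 20 min dark compound; Signal: kinetic FluxOR fluorescence, 10 s baseline, 110 s after stimulus.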

[2] = target: Potassium voltage-gated channel subfamily KQT member 1 (Homo sapiens) (UniProt P51787); assay: enhancement of KCNQ1 channel thallium flux – FluxOR thallium flux, CHO cells, duplicates, confirmation (AID 493007;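 active = potentiation averaged over duplicate wells exceeding buffer-only control mean by more than 3 SD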;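 as to outcome: cells depolarized by a potassium plus thallium sulfate stimulus after compound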); conditions: KCNQ1 cell line, FluxOR thallium flux fluorescence, at 10 µM; hits give high values, % of reference activator effect, buffer zero
Summary of the method: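 System: KCNQ1-expressing CHO cell line; technique: kinetic thallium influx fluorescence with FluxOR dye, 10 s baseline, 110 s post-stimulus; timing: dye 90 min then compound 20 min, both at room temperature; controls: buffer-only wells as 0% and R-L3 activator as 100%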

[3] = target: Potassium voltage-gated channel subfamily KQT member 2 (Rattus norvegicus) (UniProt O88943); assay: KCNQ2 thallium flux enhancement – KCNQ2-CHO-K1 cells, selectivity assay for KCNQ1 potentiator project (AID 493009); conditions: FluxOR thallium flux fluorescence, at 10 µM; hits give high values, scaled: buffer 0, activator control 100;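 also: assay conditions were tuned for KCNQ1 rather than KCNQ2 modulators; signal is max minus min fluorescence divided by baseline after thallium stimulus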
[4] = target: Potassium voltage-gated channel subfamily KQT member 1 (Homo sapiens) (UniProt P51787); assay: KCNQ1 activators by electrophysiology – IonWorks patch clamp, KCNQ1-CHO cells, orthogonal assay for KCNQ1 potentiator project, confirmation (AID 493184;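 active = current rise at least 3 SD above the untreated control mean in each of two repeat wells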); conditions: automated patch clamp current, at 10 µM; hits give high values
Summary of the method: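 Test system: KCNQ1-expressing CHO cells. Medium: pH 7.4 external bath. Probe or stimulus: voltage step from -90 mV holding to +40 mV, 2,000 ms. Compound: 10 µM final, single point. Detection: automated perforated-patch electrophysiology. Read-out: percent current increase versus pre-compound level. Repeats: two replicates.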

Potassium voltage-gated channel subfamily KQT member 1 (Homo sapiens), sequence (P51787 whole entry, looked up): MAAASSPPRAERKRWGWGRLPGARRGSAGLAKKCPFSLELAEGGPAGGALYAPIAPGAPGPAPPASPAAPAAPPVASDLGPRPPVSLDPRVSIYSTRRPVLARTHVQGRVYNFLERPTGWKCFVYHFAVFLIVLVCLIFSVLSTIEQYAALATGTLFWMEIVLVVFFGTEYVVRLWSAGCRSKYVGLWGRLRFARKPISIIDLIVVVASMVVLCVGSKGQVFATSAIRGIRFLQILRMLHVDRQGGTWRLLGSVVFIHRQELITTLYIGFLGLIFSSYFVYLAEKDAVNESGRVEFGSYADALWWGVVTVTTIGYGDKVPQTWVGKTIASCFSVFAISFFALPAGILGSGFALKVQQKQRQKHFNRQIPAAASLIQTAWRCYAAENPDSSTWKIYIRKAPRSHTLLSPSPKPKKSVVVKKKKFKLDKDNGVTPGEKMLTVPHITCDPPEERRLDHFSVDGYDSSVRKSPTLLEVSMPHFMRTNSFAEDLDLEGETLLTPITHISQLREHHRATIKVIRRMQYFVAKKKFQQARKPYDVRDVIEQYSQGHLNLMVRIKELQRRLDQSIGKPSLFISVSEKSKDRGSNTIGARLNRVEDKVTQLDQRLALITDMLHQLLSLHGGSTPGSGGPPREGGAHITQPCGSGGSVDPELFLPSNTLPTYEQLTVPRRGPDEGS
Potassium voltage-gated channel subfamily KQT member 2 (Rattus norvegicus), sequence (O88943 whole entry, looked up): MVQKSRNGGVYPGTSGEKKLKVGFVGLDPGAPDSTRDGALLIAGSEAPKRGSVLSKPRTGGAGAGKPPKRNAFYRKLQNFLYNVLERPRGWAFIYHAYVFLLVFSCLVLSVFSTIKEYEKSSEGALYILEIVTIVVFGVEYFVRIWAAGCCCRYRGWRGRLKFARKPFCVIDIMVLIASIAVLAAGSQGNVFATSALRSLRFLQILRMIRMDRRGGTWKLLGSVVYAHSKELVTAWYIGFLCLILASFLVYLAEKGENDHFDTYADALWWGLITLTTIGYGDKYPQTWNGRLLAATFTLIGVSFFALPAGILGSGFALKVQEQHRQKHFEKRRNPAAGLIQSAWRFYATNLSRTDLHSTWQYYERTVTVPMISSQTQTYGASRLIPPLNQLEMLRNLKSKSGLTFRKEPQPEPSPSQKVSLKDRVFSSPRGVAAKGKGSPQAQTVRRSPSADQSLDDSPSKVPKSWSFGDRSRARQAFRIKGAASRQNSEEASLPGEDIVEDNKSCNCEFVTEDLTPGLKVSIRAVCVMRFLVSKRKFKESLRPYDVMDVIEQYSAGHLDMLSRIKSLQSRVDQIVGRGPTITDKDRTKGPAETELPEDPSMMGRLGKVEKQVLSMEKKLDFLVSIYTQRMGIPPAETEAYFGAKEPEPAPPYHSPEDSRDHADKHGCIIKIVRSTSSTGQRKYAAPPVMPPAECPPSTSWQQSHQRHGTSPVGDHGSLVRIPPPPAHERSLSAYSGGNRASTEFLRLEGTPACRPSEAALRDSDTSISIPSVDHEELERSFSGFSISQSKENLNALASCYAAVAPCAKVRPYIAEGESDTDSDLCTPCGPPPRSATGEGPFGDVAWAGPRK

Row | SMILES | activation [1] | potentiation [2] | outcome [3] | outcome [4] | potentiation [3] | outcome [1] | outcome [2]
1 | COc1ccc(-n2cc(CNC3CCN(C)CC3)c(-c3cccc(F)c3)n2)cc1 | 142% (active) | 31% (active) | inactive | inactive | – | – | –
2 | S=c1[nH]nc(CSc2nc3ccccc3s2)n1C1CCCCC1 | 142% (active) | 31% (active) | – | inactive | 147% (active) | – | –
3 | COC(=O)c1sc(NC(=S)NC(=O)c2ccc(C)cc2)nc1C | 172% (active) | 50.5% (active) | – | inactive | 188% (active) | – | –
4 | O=C(Nc1ccccc1Cl)N1CCN(c2ccccn2)CC1 | – | – | inactive | inactive | – | inactive | inactive
5 | O=C(NN=C1CCCCCC1)c1cc(-c2ccccc2)nc2ccccc12 | – | – | inactive | inactive | – | inactive | inactive
6 | Cc1ccc(N(C(=O)c2ccco2)C(C(=O)NC2CCCC2)c2cccnc2)cc1C (stereo not given) | – | – | inactive | inactive | – | inactive | inactive
7 | Cc1nc(NC(=S)NC(=O)c2cccs2)ccc1Br | 148% (active) | 23.5% (active) | inactive | inactive | – | – | –
8 | COc1ccccc1C(=O)NNC(=O)C(=O)NC1CCCCC1 | 262% (active) | 67.5% (active) | – | inactive | 262% (active) | – | –
9 | CC(=O)Nc1nc2c(F)cccc2s1 | – | – | inactive | inactive | – | inactive | inactive
10 | Cc1cc2n(n1)SC(Nc1ccc(F)c(Cl)c1)N2 (stereo not given) | – | – | inactive | inactive | – | inactive | inactive
11 | CCn1c(O)c(N=NC2=NC(=O)CS2)c2ccccc21 | – | – | – | inactive | 145% (active) | inactive | inactive
12 | COC(=O)c1ccc(N2CCN(S(=O)(=O)c3ccc(Br)cc3)CC2)c([N+](=O)[O-])c1 | – | – | inactive | inactive | – | inactive | inactive
13 | O=C1/C(=C/c2cccc(F)c2)SC(=S)N1NS(=O)(=O)c1ccccc1 | 146% (active) | – | inactive | inactive | – | – | inactive
14 | CCC1CCCCN1C(=S)NC(=O)c1ccc([N+](=O)[O-])cc1 (stereo not given) | 244% (active) | 92.5% (active) | – | inactive | 280% (active) | – | –
15 | O=C(Nc1nnc(-c2ccc(Cl)cc2)o1)c1ccccc1Br | 228% (active) | 86.5% (active) | – | inactive | 234% (active) | – | –
16 | CCOC(=O)C1=NN(C(=O)c2ccc(OC)cc2)C(O)(c2ccc(Cl)cc2)C1 (stereo not given) | 456% (active) | 136% (active) | – | inactive | 428% (active) | – | –
17 | CCCCn1c(N)c(C(=S)NC(=O)CC(C)(C)C)c(=O)n(C)c1=O | 140% (active) | 37.5% (active) | – | inactive | 148% (active) | – | –
18 | CCCN(CCC)CCNC(=O)Cn1cnc2sc(C)c(S(=O)(=O)N3CCOCC3)c2c1=O | – | – | inactive | inactive | – | inactive | inactive
19 | CC(C)c1nc2oc3c(NCC4CCCO4)ncnc3c2c2c1COC(C)(C)C2 (stereo not given) | – | – | inactive | inactive | – | inactive | inactive
20 | Cc1ccc(NC(=O)CCS(=O)(=O)c2cccc3nonc23)c(Br)c1 | – | – | inactive | inactive | – | inactive | inactive

Row | SMILES | activation [1] | potentiation [2] | outcome [3] | outcome [4] | potentiation [3] | outcome [1] | outcome [2]
21 | O=C(NC(=S)Nc1ccccc1N1CCCCC1)c1cccs1 | 212% (active) | 133% (active) | – | inactive | 234% (active) | – | –
22 | O=C(CNC(=O)C(c1ccccc1)c1ccccc1)N/N=C/c1ccc(O)cc1O | – | – | inactive | inactive | – | inactive | inactive
23 | CC(C)CCn1c(=S)[nH]c2ncccc2c1=O | 152% (active) | – | inactive | inactive | – | – | inactive
24 | Cc1ccccc1NC(=S)NC(=O)c1cc(-c2ccccc2)nc2ccccc12 | 151% (active) | 53% (active) | – | inactive | 158% (active) | – | –
25 | O=C(NC(=S)N1CCN(c2ccc([N+](=O)[O-])cc2Cl)CC1)c1ccco1 | – | – | inactive | inactive | – | inactive | inactive
26 | O=C(N/N=C/c1cccnc1)c1ccco1 | – | – | inactive | inactive | – | inactive | inactive
27 | CCOC(=O)c1c(N2C(=O)Nc3ccccc3N2O)n[nH]c1-c1cccc(Cl)c1 | – | – | inactive | inactive | – | inactive | inactive
28 | CC(=O)Nc1c2c(nn1-c1ccc(C)cc1)CS(=O)(=O)C2 | – | – | inactive | inactive | – | inactive | inactive
29 | CC/C(=N/NC(=O)c1ccc(Br)o1)c1ccc(Cl)cc1 | – | – | inactive | inactive | – | inactive | inactive
30 | O=C(Nc1ccc2[nH]c(=S)sc2c1)c1ccccc1 | – | 52% (active) | – | inactive | 154% (active) | inactive | –
31 | O=[N+]([O-])c1cccc(-c2ccc3nnc(SCc4ccccn4)n3n2)c1 | – | – | inactive | inactive | – | inactive | inactive
32 | O=C(NC(=S)NCc1ccccc1)c1cccs1 | 167% (active) | 81% (active) | – | inactive | 232% (active) | – | –
33 | CC1=CC(=O)C(C(C)C)=CC1=NC(=O)c1ccc(C)cc1 | – | – | inactive | inactive | – | inactive | inactive
34 | CCN1C(=O)/C(=C\C(=O)c2cccs2)c2cc(Br)ccc21 | – | – | inactive | inactive | – | inactive | inactive
35 | N#Cc1ccccc1NS(=O)(=O)c1cc2c3c(c1)CCC(=O)N3CCC2 | – | – | inactive | inactive | – | inactive | inactive
36 | C=CCCCN(Cc1ccccc1)S(=O)(=O)c1ccccc1Br | – | – | inactive | inactive | – | inactive | inactive
37 | O=c1oc2cc(OCCO)ccc2c2c1CCCC2 | – | – | inactive | inactive | – | inactive | inactive
38 | CC(=O)c1c(N2CCCC2)[nH]c(-c2ccccc2)nc1=S | – | – | inactive | inactive | – | inactive | inactive
39 | CSc1nc2sc3c(c2c(=S)[nH]1)CC(C)(C)OC3 | 528% (active) | 298% (active) | – | inactive | 652% (active) | – | –
40 | CCN=C1SC(CC(=O)Nc2ccccc2OCC)C(=O)N1CC (stereo not given) | – | – | inactive | inactive | – | inactive | inactive

Row | SMILES | activation [1] | potentiation [2] | outcome [3] | outcome [4] | potentiation [3] | outcome [1] | outcome [2]
41 | COc1ccc([N+](=O)[O-])cc1NC(=O)c1cccnc1 | – | – | inactive | inactive | – | inactive | inactive
42 | CCC(C)[C@H](N)c1nnc(SCC(=O)Nc2cccc(Cl)c2)o1 (stereo not given in full) | 210% (active) | 39.5% (active) | – | inactive | 162% (active) | – | –
43 | Cc1ccc(C(=O)O/N=C(\N)Cc2cccs2)c(Cl)c1 | – | – | inactive | inactive | – | inactive | inactive
44 | CSC(=S)N/N=C(\C)c1ccccc1 | 246% (active) | 50.5% (active) | – | inactive | 283% (active) | – | –
45 | Cc1cc(/C=N/NC(=O)c2nn(C)cc2Cl)c(C)n1-c1cccc(Br)c1 | – | – | inactive | inactive | – | inactive | inactive
46 | Cc1ccc(SCc2[nH]nc3c2C(c2ccco2)C(C#N)=C(N)O3)cc1 (stereo not given) | – | – | inactive | inactive | – | inactive | inactive
47 | CN(C)CCCN1c2ccccc2Sc2ccc(Cl)cc21 | – | – | inactive | inactive | – | inactive | inactive
48 | CCOc1ccc2nc(/N=C/c3c(C)[nH]n(-c4ccc(C)cc4)c3=O)sc2c1 | 356% (active) | 120% (active) | – | inactive | 332% (active) | – | –
49 | C/C(=N/NC(=S)Nc1cccc(C)c1)c1cccc([N+](=O)[O-])c1 | – | 44.5% (active) | inactive | inactive | – | inactive | –
50 | O=C(NC(=S)N1CCc2ccccc21)c1ccccc1Br | 537% (active) | 208% (active) | – | inactive | 490% (active) | – | –
51 | O=C1N(Cc2ccc(F)cc2)CCN1c1ccc(F)cc1 | 149% (active) | 22% (active) | – | inactive | 144% (active) | – | –
52 | Cc1ccccc1OCc1nnc(SCCN2CCCC2)n1-c1ccccc1 | – | – | inactive | inactive | – | inactive | inactive
53 | O=C(NC(=S)N1CCN(Cc2ccc3c(c2)OCO3)CC1)c1cccc(Br)c1 | 314% (active) | 123% (active) | – | inactive | 349% (active) | – | –
54 | Cc1ccc(Cn2c(SCC(=O)N3CC(=O)Nc4ccccc43)nc3ccccc3c2=O)cc1 | – | – | inactive | inactive | – | inactive | inactive
55 | O=C(c1ccccc1)N1CCCC(c2ccc(Cl)cc2)=N1 | – | – | inactive | inactive | – | inactive | inactive
56 | CCCS(=O)(=O)c1c(S(=O)(=O)CCC)c2ccc(C(N)=O)cn2c1C(=O)c1ccccc1 | – | – | inactive | inactive | – | inactive | inactive
57 | FC(F)(F)c1cc(N2CCNCC2)c2ccccc2n1 | – | – | inactive | inactive | – | inactive | inactive
58 | O=C(NC(=S)Nc1ccccn1)c1cc(-c2ccccc2)nc2ccccc12 | – | 18% (active) | inactive | inactive | – | inactive | –
59 | CCOC(=O)c1oc2c(CN3CCCCC3C)c(O)ccc2c(=O)c1-c1ccc(OC)c(OC)c1 (stereo not given) | – | – | inactive | inactive | – | inactive | inactive
60 | CCCOc1ccc(Cc2nc(N)nc(N)n2)cc1 | – | – | inactive | inactive | – | inactive | inactive

Reference: PubChem BioAssay
